Laboratory results: ChEMBL document CHEMBL3576819, “Design, synthesis, biological evaluation and molecular docking studies of phenylpropanoid derivatives as potent anti-hepatitis B virus agents” (Eur J Med Chem, 2015)
pIC50: −log10 of the molar value.

Columns and labels:
[1] = Selectivity index, ratio of CC50 for human HepG2.2.15 cells to IC50 for Hepatitis B virus infected in human HepG2.2.15 cells assessed as inhibition of HBeAg secretion; format: functional
Procedure, shortened: (§1)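 Selectivity index computed as CC50/IC50, with CC50 from cell death of HepG2.2.15 cells after 9 days of treatment (OD 450 nm) and IC50 from 50% inhibition of HBeAg or HBsAg secretion in the same cells; medium with drug renewed every 3 d.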

Hepatitis B virus [2] = assay: Antiviral activity against Hepatitis B virus infected in human HepG2.2.15 cells assessed as inhibition of HBsAg secretion by ELISA; format: functional, organism-based; settings: HepG2 2.2.15
Procedure, shortened: (§2)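 HepG2.2.15 cells (MEM, 10% FBS, 380 µg/ml G418) seeded at 1×10^5 cells/ml, held 24 h at 37 °C, then treated with various drug concentrations; medium with drug renewed every 3 d for up to 9 d. Culture medium sampled on days 3, 6 and 9, stored at -20 °C, and assayed for secreted antigen. Lamivudine as positive control; IC50 = 50% inhibition of secretion; means of at least two experiments.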

Hepatitis B virus [3] = assay: Antiviral activity against Hepatitis B virus infected in human HepG2.2.15 cells assessed as inhibition of HBeAg secretion by ELISA; format: functional, organism-based; settings: HepG2 2.2.15; procedure, shortened: as §2
[4] = Cytotoxicity against human HepG2.2.15 cells assessed as cell death after 9 days by MTT assay; format: cell-based, HepG2 2.2.15
Procedure, shortened: (§3)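 HepG2.2.15 cells (MEM, 10% FBS, 380 µg/ml G418, 37 °C, 5% CO2) seeded at 1×10^5 cells/ml, cultured 24 h, then exposed to various drug concentrations; drug-containing medium renewed every 3 d. OD read at 450 nm after 9 days; percent cell death calculated; CC50 = concentration killing 50% of cells. Means of at least two experiments.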

[5] = Selectivity index, ratio of CC50 for human HepG2.2.15 cells to IC50 for Hepatitis B virus infected in human HepG2.2.15 cells assessed as inhibition of HBsAg secretion; format: functional; procedure, shortened: as §1
Hepatitis B virus [6] = assay: Antiviral activity against Hepatitis B virus infected in human HepG2.2.15 cells assessed as inhibition of HBeAg secretion at 75 uM after 3 days by ELISA; format: functional; settings: HepG2 2.2.15, 72 h; procedure, shortened: as §2
Hepatitis B virus [7] = assay: Antiviral activity against Hepatitis B virus infected in human HepG2.2.15 cells assessed as inhibition of HBeAg secretion at 300 uM after 9 days by ELISA; format: functional; settings: HepG2 2.2.15, 216 h; procedure, shortened: as §2
Hepatitis B virus [8] = assay: Antiviral activity against Hepatitis B virus infected in human HepG2.2.15 cells assessed as inhibition of HBsAg secretion at 150 uM after 9 days by ELISA; format: functional; settings: HepG2 2.2.15, 216 h; procedure, shortened: as §2
Hepatitis B virus [9] = assay: Antiviral activity against Hepatitis B virus infected in human HepG2.2.15 cells assessed as inhibition of HBsAg secretion at 75 uM after 9 days by ELISA; format: functional; settings: HepG2 2.2.15, 216 h; procedure, shortened: as §2
Hepatitis B virus [10] = assay: Antiviral activity against Hepatitis B virus infected in human HepG2.2.15 cells assessed as inhibition of HBeAg secretion at 37.5 uM after 6 days by ELISA; format: functional; settings: HepG2 2.2.15, 144 h; procedure, shortened: as §2
Hepatitis B virus [11] = assay: Antiviral activity against Hepatitis B virus infected in human HepG2.2.15 cells assessed as inhibition of HBsAg secretion at 300 uM after 9 days by ELISA; format: functional; settings: HepG2 2.2.15, 216 h; procedure, shortened: as §2
Hepatitis B virus [12] = assay: Antiviral activity against Hepatitis B virus infected in human HepG2.2.15 cells assessed as inhibition of HBeAg secretion at 300 uM after 3 days by ELISA; format: functional; settings: HepG2 2.2.15, 72 h; procedure, shortened: as §2
Hepatitis B virus [13] = assay: Antiviral activity against Hepatitis B virus infected in human HepG2.2.15 cells assessed as cell survival at 300 uM after 9 days (reference value: 100%); format: functional; settings: HepG2 2.2.15, 216 h; procedure, shortened: as §3
Hepatitis B virus [14] = assay: Antiviral activity against Hepatitis B virus infected in human HepG2.2.15 cells assessed as cell survival at 37.5 uM after 9 days (reference value: 100%); format: functional; settings: HepG2 2.2.15, 216 h; procedure, shortened: as §3
Hepatitis B virus [15] = assay: Antiviral activity against Hepatitis B virus infected in human HepG2.2.15 cells assessed as inhibition of HBsAg secretion at 300 uM after 3 days by ELISA; format: functional; settings: HepG2 2.2.15, 72 h; procedure, shortened: as §2
Hepatitis B virus [16] = assay: Antiviral activity against Hepatitis B virus infected in human HepG2.2.15 cells assessed as inhibition of HBeAg secretion at 37.5 uM after 9 days by ELISA; format: functional; settings: HepG2 2.2.15, 216 h; procedure, shortened: as §2
Hepatitis B virus [17] = assay: Antiviral activity against Hepatitis B virus infected in human HepG2.2.15 cells assessed as inhibition of HBeAg secretion at 75 uM after 6 days by ELISA; format: functional; settings: HepG2 2.2.15, 144 h; procedure, shortened: as §2
Hepatitis B virus [18] = assay: Antiviral activity against Hepatitis B virus infected in human HepG2.2.15 cells assessed as inhibition of HBeAg secretion at 300 uM after 6 days by ELISA; format: functional; settings: HepG2 2.2.15, 144 h; procedure, shortened: as §2
Hepatitis B virus [19] = assay: Antiviral activity against Hepatitis B virus infected in human HepG2.2.15 cells assessed as inhibition of HBeAg secretion at 75 uM after 9 days by ELISA; format: functional; settings: HepG2 2.2.15, 216 h; procedure, shortened: as §2
Hepatitis B virus [20] = assay: Antiviral activity against Hepatitis B virus infected in human HepG2.2.15 cells assessed as inhibition of HBeAg secretion at 37.5 uM after 3 days by ELISA; format: functional; settings: HepG2 2.2.15, 72 h; procedure, shortened: as §2
Hepatitis B virus [21] = assay: Antiviral activity against Hepatitis B virus infected in human HepG2.2.15 cells assessed as inhibition of HBsAg secretion at 37.5 uM after 9 days by ELISA; format: functional; settings: HepG2 2.2.15, 216 h; procedure, shortened: as §2
Hepatitis B virus [22] = assay: Antiviral activity against Hepatitis B virus infected in human HepG2.2.15 cells assessed as cell survival at 150 uM after 9 days (reference value: 100%); format: functional; settings: HepG2 2.2.15, 216 h; procedure, shortened: as §3
Hepatitis B virus [23] = assay: Antiviral activity against Hepatitis B virus infected in human HepG2.2.15 cells assessed as cell survival at 75 uM after 9 days (reference value: 100%); format: functional; settings: HepG2 2.2.15, 216 h; procedure, shortened: as §3
Hepatitis B virus [24] = assay: Antiviral activity against Hepatitis B virus infected in human HepG2.2.15 cells assessed as inhibition of HBsAg secretion at 150 uM after 3 days by ELISA; format: functional; settings: HepG2 2.2.15, 72 h; procedure, shortened: as §2
Hepatitis B virus [25] = assay: Antiviral activity against Hepatitis B virus infected in human HepG2.2.15 cells assessed as inhibition of HBsAg secretion at 75 uM after 6 days by ELISA; format: functional; settings: HepG2 2.2.15, 144 h; procedure, shortened: as §2
Hepatitis B virus [26] = assay: Antiviral activity against Hepatitis B virus infected in human HepG2.2.15 cells assessed as inhibition of HBeAg secretion at 150 uM after 6 days by ELISA; format: functional; settings: HepG2 2.2.15, 144 h; procedure, shortened: as §2
Hepatitis B virus [27] = assay: Antiviral activity against Hepatitis B virus infected in human HepG2.2.15 cells assessed as inhibition of HBsAg secretion at 300 uM after 6 days by ELISA; format: functional; settings: HepG2 2.2.15, 144 h; procedure, shortened: as §2
Hepatitis B virus [28] = assay: Antiviral activity against Hepatitis B virus infected in human HepG2.2.15 cells assessed as inhibition of HBeAg secretion at 150 uM after 3 days by ELISA; format: functional; settings: HepG2 2.2.15, 72 h; procedure, shortened: as §2
Hepatitis B virus [29] = assay: Antiviral activity against Hepatitis B virus infected in human HepG2.2.15 cells assessed as inhibition of HBsAg secretion at 37.5 uM after 6 days by ELISA; format: functional; settings: HepG2 2.2.15, 144 h; procedure, shortened: as §2
Hepatitis B virus [30] = assay: Antiviral activity against Hepatitis B virus infected in human HepG2.2.15 cells assessed as inhibition of HBsAg secretion at 150 uM after 6 days by ELISA; format: functional; settings: HepG2 2.2.15, 144 h; procedure, shortened: as §2
Hepatitis B virus [31] = assay: Antiviral activity against Hepatitis B virus infected in human HepG2.2.15 cells assessed as inhibition of HBeAg secretion at 150 uM after 9 days by ELISA; format: functional; settings: HepG2 2.2.15, 216 h; procedure, shortened: as §2
Hepatitis B virus [32] = assay: Antiviral activity against Hepatitis B virus infected in human HepG2.2.15 cells assessed as inhibition of HBsAg secretion at 75 uM after 3 days by ELISA; format: functional; settings: HepG2 2.2.15, 72 h; procedure, shortened: as §2

Structure (SMILES): O/N=C/c1cccs1 [2-THIOPHENECARBOXALDEHYDE OXIME]
- Ratio CC50/IC50 [1]: 1.3
- pIC50 (Hepatitis B virus [2]): 3.45
- pIC50 (Hepatitis B virus [3]): 3.37
- CC50 at 216 h [4]: 562 µM
- Ratio CC50/IC50 [5]: 1.59

Structure (SMILES): O/N=C/c1ccccn1
- Ratio CC50/IC50 [1]: 0.86
- pIC50 (Hepatitis B virus [2]): 3.41
- pIC50 (Hepatitis B virus [3]): 3.33
- CC50 at 216 h [4]: 402 µM
- Ratio CC50/IC50 [5]: 1.04

Structure (SMILES): O/N=C/c1ccco1
- Ratio CC50/IC50 [1]: 0.91
- pIC50 (Hepatitis B virus [2]): 3.32
- pIC50 (Hepatitis B virus [3]): 3.28
- CC50 at 216 h [4]: 475 µM
- Ratio CC50/IC50 [5]: 1.01

Structure (SMILES): COc1ccc(/C=C/C(=O)O/N=C/c2ccccn2)cc1OC
- inhibition at 75 µM (Hepatitis B virus [6]): 27.7%
- inhibition at 300 µM (Hepatitis B virus [7]): 59.2%
- inhibition at 150 µM (Hepatitis B virus [8]): 54.5%
- Ratio CC50/IC50 [1]: 3.37
- inhibition at 75 µM (Hepatitis B virus [9]): 36.7%
- inhibition at 37.5 µM (Hepatitis B virus [10]): 24.7%
- inhibition at 300 µM (Hepatitis B virus [11]): 61.3%
- pIC50 (Hepatitis B virus [2]): 3.82
- pIC50 (Hepatitis B virus [3]): 3.79
- inhibition at 300 µM (Hepatitis B virus [12]): 50.4%
- CC50 at 216 h [4]: 545 µM
- viability at 300 µM (Hepatitis B virus [13]): 99.5%
- viability at 37.5 µM (Hepatitis B virus [14]): 107%
- inhibition at 300 µM (Hepatitis B virus [15]): 13.3%
- inhibition at 37.5 µM (Hepatitis B virus [16]): 27%
- inhibition at 75 µM (Hepatitis B virus [17]): 32.9%
- inhibition at 300 µM (Hepatitis B virus [18]): 56.9%
- inhibition at 75 µM (Hepatitis B virus [19]): 40.3%
- inhibition at 37.5 µM (Hepatitis B virus [20]): 19.3%
- inhibition at 37.5 µM (Hepatitis B virus [21]): 19.8%
- viability at 150 µM (Hepatitis B virus [22]): 102%
- viability at 75 µM (Hepatitis B virus [23]): 104%
- inhibition at 150 µM (Hepatitis B virus [24]): 10.8%
- inhibition at 75 µM (Hepatitis B virus [25]): 19.5%
- Ratio CC50/IC50 [5]: 3.59
- inhibition at 150 µM (Hepatitis B virus [26]): 47.4%
- inhibition at 300 µM (Hepatitis B virus [27]): 32.8%
- inhibition at 150 µM (Hepatitis B virus [28]): 36.7%
- inhibition at 37.5 µM (Hepatitis B virus [29]): 11.2%
- inhibition at 150 µM (Hepatitis B virus [30]): 26.8%
- inhibition at 150 µM (Hepatitis B virus [31]): 48.4%
- inhibition at 75 µM (Hepatitis B virus [32]): 2.54%

Structure (SMILES): COc1cc(C=O)cc2c1OCO2
- CC50 at 216 h [4]: 1080 µM

Structure (SMILES): O=Cc1ccc2c(c1)OCO2 [PIPERONAL]
- CC50 at 216 h [4]: 1290 µM

Structure (SMILES): COc1ccc(/C=C/C(=O)O)cc1OC [O,O'-DIMETHYLCAFFEIC ACID]
- Ratio CC50/IC50 [1]: <0.89
- pIC50 (Hepatitis B virus [2]): < 3.22
- pIC50 (Hepatitis B virus [3]): < 3.22
- CC50 at 216 h [4]: 535 µM
- Ratio CC50/IC50 [5]: <0.89
